According to ChEMBL document CHEMBL2375332, “Novel quinolone substituted thiazolidin-4-ones as anti-inflammatory, anticancer agents: design, synthesis and biological screening” (Eur J Med Chem, 2013):
Converted amounts (≈) assume the structure as drawn. The source made the active and inactive calls. The rule behind the calls is not given here.

Assays:
HeLa [1] = test: Cytotoxicity against human HeLa cells at 100 ug/ml […] by MTT assay; format: cell-based
BT-549 [2] = test: Cytotoxicity against human BT549 cells at 100 ug/ml […] by MTT assay; format: cell-based
Rattus norvegicus = test: Antiinflammatory activity in albino rat assessed as inhibition of carrageenan-induced paw edema at 100 mg/kg, po administered 1 hr prior to carrageenan-challenge measured after 3 hrs relative to control; format: functional
Method in brief: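 Charles Foster albino rats of either sex (150–200 g, pregnant females excluded), six per group, dosed orally; 1 h later 0.2 mL of 1% carrageenan in 0.9% NaCl injected into right hind paw subplantar tissue. Paw volume read by plethysmometer at injection and 3 h later. Control group received carrageenan only. % inhibition = 1–Dt/Dc×100. Mean ± S.D.; one-way ANOVA with Tukey's test.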

[3] = Antitumor activity against mouse EAC […] Swiss albino mouse assessed as increase in life span at 100 mg/kg, ip relative to vehicle-treated control; format: functional, Ehrlich; settings: route intraperitoneal
Method in brief: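 Female Swiss albino mice (6–8 weeks), six per group, inoculated i.p. on day 0 with 1×10⁶ viable EAC cells from donor ascites. Drug suspended in 0.25% CMC, given i.p. at 0.1 ml/10 g on days 10–14. Survival was monitored twice daily for 44 days. ILS(%) = [(MST treated/MST control) − 1]×100, where MST is total days survived divided by the number of animals.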

[4] = Antitumor activity against mouse EAC […] Swiss albino mouse assessed as change in body weight at 100 mg/kg, ip administered on day 10 measured on day 15 (reference value: 22.03 +/- 1.67%); format: functional, Ehrlich; settings: route intraperitoneal
[5] = Antitumor activity against mouse EAC […] Swiss albino mouse assessed as change in body weight at 100 mg/kg, ip administered everyday from day 10 to day 14 measured on day 12 (reference value: 22.03 +/- 1.67%); format: functional, Ehrlich; settings: route intraperitoneal
COLO 205 [6] = test: Inhibition of NF-kappaB in human COLO205 cells assessed as Bax up-regulation at IC50 after 48 hrs by RT-PCR analysis; format: cell-based
Method in brief: (§1)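 About 4x10⁶ COLO-205 cells/well treated at IC₅₀ dose for 48 h. Total RNA extracted with TRI Reagent and quantified. Bcl-2 and Bax measured by RT-PCR against GAPDH (40 cycles: 94 °C, 55 °C, 72 °C). Products run on 1.5% agarose gel and quantified by band densitometry.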

COLO 205 [7] = test: Inhibition of NF-kappaB in human COLO205 cells assessed as Bcl-2 down regulation at IC50 after 48 hrs by RT-PCR analysis; format: cell-based; method in brief: as §1
COLO 205 [8] = test: Induction of apoptosis in human COLO205 cells assessed as zeiosis at IC50 after 48 hrs by Hoechst 33258 staining-based inverted microscopic analysis; format: functional, cell-based
Method in brief: (§2)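 COLO-205 cells seeded at 10⁵ cells/ml and grown to 70-80% confluency. Treated at IC₅₀ dose for 48 h. Fixed in 4% formaldehyde for 30 min at room temperature, stained with Hoechst 33258 for 15 min, washed three times with PBS. Imaged by inverted fluorescence microscope (excitation 340-380 nm, emission 465 nm) at 400x and scored for nuclear morphology.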

COLO 205 [9] = test: Induction of apoptosis in human COLO205 cells assessed as karyopyknosis at IC50 after 48 hrs by Hoechst 33258 staining-based inverted microscopic analysis; format: functional, cell-based; method in brief: as §2
COLO 205 [10] = test: Induction of apoptosis in human COLO205 cells assessed as nuclear fragmentation at IC50 after 48 hrs by Hoechst 33258 staining-based inverted microscopic analysis; format: functional, cell-based; method in brief: as §2
COLO 205 [11] = test: Induction of apoptosis in human COLO205 cells assessed as late apoptotic cells at IC50 after 48 hrs by acridine orange-ethidium bromide staining assay; format: functional, cell-based
Method in brief: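 COLO-205 cells seeded at 10⁵ cells/ml, grown 24 h, then treated at IC₅₀ dose for 48 h. Floating and trypsinized adherent cells pooled, spun at 129 g for 5 min and washed in PBS. Stained with 1:1 acridine orange/ethidium bromide and viewed by fluorescence microscopy at 400x (green viable, orange-red apoptotic).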

ACHN = test: Cytotoxicity against human ACHN cells […] by MTT assay; format: functional, cell-based
COLO 205 [12] = test: Cytotoxicity against human COLO205 cells […] by MTT assay; format: functional, cell-based
HeLa [13] = test: Cytotoxicity against human HeLa cells after 24 hrs by MTT assay; format: functional, cell-based
BT-549 [14] = test: Cytotoxicity against human BT549 cells after 24 hrs by MTT assay; format: functional, cell-based; settings: BT-549, 24 h

Compound | Activity (HeLa [1]) [%] | Activity (BT-549 [2]) [%] | inhibition in vivo at 100 mg/kg (Rattus norvegicus) [%] | also measured
Cc1cc(=O)[nH]c2cc(N3C(=O)CSC3c3cccc(F)c3)ccc12 (stereo not given) | 52.738 | 50.052 | 23.6 | –
COc1ccc(C2SCC(=O)N2c2ccc3c(C)cc(=O)[nH]c3c2)cc1OC (stereo not given) | 30.492 | 31.737 | 20.6 | –
Cc1cc(=O)[nH]c2cc(N3C(=O)CSC3c3ccccc3Cl)ccc12 (stereo not given) | 52.496 | 61.394 | 14.5 | –
Cc1cc(=O)[nH]c2cc(N3C(=O)CSC3c3ccc(Br)o3)ccc12 (stereo not given) | 31.332 | 42.357 | 23.3 | –
Cc1ccc(C2SCC(=O)N2c2ccc3c(C)cc(=O)[nH]c3c2)s1 (stereo not given) | 31.485 | 22.023 | 15.8 | –
Cc1cc(=O)[nH]c2cc(N3C(=O)CSC3c3cccnc3)ccc12 (stereo not given) | 34.851 | 29.032 | 6.81 | –
Cc1cc(=O)[nH]c2cc(N3C(=O)CSC3c3cccs3)ccc12 (stereo not given) | 83.762 | 63.163 | 18.6 | Activity [3]: 77.09%; MST [3]: 32.16 days; Activity [4]: 3.86%; Activity [5]: 6.66%; inhibition (COLO 205 [6]): Active; inhibition (COLO 205 [7]): Active; Activity (COLO 205 [8]): Active; Activity (COLO 205 [9]): Active; Activity (COLO 205 [10]): Active; Activity (COLO 205 [11]): Active; IC50 (ACHN): 44.7 µg/mL (≈ 131 µM); IC50 (COLO 205 [12]): 20.7 µg/mL (≈ 60.6 µM); IC50 (HeLa [13]): 27.1 µg/mL (≈ 79 µM); IC50 (BT-549 [14]): 43 µg/mL (≈ 126 µM)
Cc1cc(=O)[nH]c2cc(N3C(=O)CSC3c3ccc(O)cc3)ccc12 (stereo not given) | 68.91 | 42.143 | 22.9 | –
Cc1cc(=O)[nH]c2cc(N3C(=O)CSC3c3ccc(Br)s3)ccc12 (stereo not given) | 33.267 | 52.34 | 24 | –
Cc1cc(=O)[nH]c2cc(N3C(=O)CSC3c3ccc(N(C)C)cc3)ccc12 (stereo not given) | 33.267 | 29.327 | 13.3 | –
Cc1cc(=O)[nH]c2cc(N3C(=O)CSC3c3ccncc3)ccc12 (stereo not given) | 20.343 | 22.176 | 7.62 | –
Cc1cc(=O)[nH]c2cc(N3C(=O)CSC3N3CCOCC3)ccc12 (stereo not given) | 23.662 | 25.274 | 1.75 | –
Cc1cc(=O)[nH]c2cc(N3C(=O)CSC3c3ccccc3Br)ccc12 (stereo not given) | 44.279 | 38.709 | 14 | –
Cc1cc(=O)[nH]c2cc(N3C(=O)CSC3N3CCCCC3)ccc12 (stereo not given) | 29.394 | 31.949 | 2.77 | –
Cc1cc(=O)[nH]c2cc(N3C(=O)CSC3c3cccc(Cl)c3)ccc12 (stereo not given) | 44.158 | 44.849 | 23.3 | –
COc1cc(C2SCC(=O)N2c2ccc3c(C)cc(=O)[nH]c3c2)ccc1O (stereo not given) | 41.028 | 54.11 | 12.4 | –
Cc1ccc(C2SCC(=O)N2c2ccc3c(C)cc(=O)[nH]c3c2)o1 (stereo not given) | 27.453 | 31.114 | 10.1 | –
